The source of these data is ChEMBL document CHEMBL4007460, “17β-Hydroxywithanolides as Sensitizers of Renal Carcinoma Cells to Tumor Necrosis Factor-α Related Apoptosis Inducing Ligand (TRAIL) Mediated Apoptosis: Structure-Activity Relationships” (J Med Chem, 2017).

What is called pIC50 is the negative decadic logarithm of the IC50, by convention in mol/L.

pIC50: −log10 of the molar value. Activity calls are given as the source filed them. The calls are words filed in the database; no cut-off is given here.

The test system of one series is CAKI-1. Kind of series: Sensitization of TRAIL-induced apoptosis in human Caki1 cells assessed as reduction in cell viability at 125 to 500 nM preincubated for 2 hrs followed by addition of TRAIL measured after 18 hrs by MTS assay. The format is functional, cell-based. An outline of the steps:
(§1)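 Caki-1, SN12C or UO-31 renal cells seeded 5000/well, grown overnight at 37 °C, pretreated with compound across a concentration range for 2 h, then TRAIL 50 ng/mL added for 18 h more at 37 °C. Medium: RPMI, 5% FCS with supplements. Viable cells by MTS (2 h, A490); growth inhibition = (media − treatment)/media ×100. Triplicate, ≥3 experiments.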

The subject of series [1] is ACHN. Kind of series: Cytotoxicity in human ACHN cells assessed as viable cells at 1250 to 5000 nM after 48 hrs by MTS assay. The format is cell-based. Conditions: 5 µM.
A further series concerns UO-31. Description: Sensitization of TRAIL-induced apoptosis in human UO31 cells assessed as reduction in cell viability at 125 to 500 nM preincubated for 2 hrs followed by addition of TRAIL measured after 18 hrs by MTS assay. The series is classed as functional, cell-based. An outline of the steps:
as §1
On the technique in general: Tetrazolium assays rely on reduction of a dye to a coloured formazan, in cell work by metabolically active cells.

Series [2] deals with ACHN. Description: Reduction cFLIP level in human ACHN cells at 500 nM after 18 hrs by Western blot analysis. The format is functional, cell-based. An outline of the steps:
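ACHN cells (RPMI, 5% FBS) plated 1.5×10^6/well, grown overnight at 37 °C, then exposed to compound at 500 nM for 18 h. Lysed in RIPA with protease/phosphatase inhibitors and zVAD-FMK; 20 μg protein per lane immunoblotted with anti-FLIP (7F10); GAPDH as loading control.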
(In western blotting, separated proteins are transferred to a membrane and probed.)

The test system of series [3] is ACHN. Kind of series: Sensitization of TRAIL-induced apoptosis in human ACHN cells assessed as reduction in cell viability preincubated for 2 hrs followed by addition of TRAIL measured after 18 hrs by MTS assay. The format is functional, cell-based. An outline of the steps:
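ACHN cells were seeded at 5000/well and rested overnight at 37 °C, in RPMI with 5% FCS, glutamine, NEAA, pyruvate, HEPES and 2-mercaptoethanol. Compound pretreatment ran 2 h, then TRAIL was added to 50 ng/mL for 18 h at 37 °C. Viability was read by MTS (2 h, A490). IC50 values (cell number reduced 50%) came from dose-response curves; triplicates, at least 3 independent experiments, ± SD.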

Series [4] relates to ACHN. Description: Cytotoxicity in human ACHN cells assessed as reduce cell number after 48 hrs by MTS assay. The format is cell-based. Put shortly:
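ACHN cells exposed to compound for 48 h at 37 °C; viable cell number by MTS read-out. Triplicate determinations; IC50 (concentration reducing cell number by 50%) from 3 independent experiments, ± SD.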

Series [5] is described as follows: Glutathione reactivity in DMSO assessed as formation of MIchael adduct with GSH at pH 7.4 after 24 hrs in presence of NAC by HPLC method. Put shortly:
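Withanolide (2.12 μM in DMSO, 0.5 mL) mixed with equal volume of 4.24 μM GSH or NAC solution at pH 7.4, 37 °C. Aliquots taken at 0, 0.5, 2, 4, 8, 24 h, stored −80 °C; unreacted withanolide quantified by C18 HPLC (H2O with 40 mM NH4OAc–MeOH gradient, UV 230 nm) using peak area.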

A further series has as its system SN12C. Description: Sensitization of TRAIL-induced apoptosis in human SN12C cells assessed as reduction in cell viability at 125 to 500 nM preincubated for 2 hrs followed by addition of TRAIL measured after 18 hrs by MTS assay. The format is functional, cell-based. Put shortly:
as §1

The test system of series [6] is ACHN. Description: Induction of DR5 expression in human ACHN cells by Western blotting method. The series is classed as functional, cell-based.
For series [7], the system named is ACHN. Kind of series: Sensitization of TRAIL-induced apoptosis in human ACHN cells assessed as increase in caspase8 activation at 125 to 1000 nM preincubated for overnight followed by addition of TRAIL for 90 mins measured after 18 hrs by Western blot analysis. The series is classed as functional, cell-based. An outline of the steps: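 ACHN cells plated 1.5×10^6/well, grown overnight, treated overnight (18 h) with compound at 125–1000 nM, then TRAIL for 90 min before RIPA lysis (with zVAD-FMK). 20 μg protein immunoblotted for pro- and cleaved caspase-8 and caspase-3; GAPDH loading control. TRAIL given as 200 ng/mL in methods, 50 ng/mL in legend.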

In series [8] the test system is ACHN. Description: Sensitization of TRAIL-induced apoptosis in human ACHN cells assessed as increase in caspase8 activation at 125 to 1000 nM preincubated for overnight followed by addition of TRAIL for 90 mins measured after 6 hrs by Western blot analysis. The series is classed as functional, cell-based.
Series [9] deals with ACHN. Description: Induction of CHOP expression in human ACHN cells at 2.5 to 5 uM measured after 24 hrs by Western blotting method. The series is classed as functional, cell-based.
Series [10] deals with ACHN. Kind of series: Induction of BIP expression in human ACHN cells at 2.5 to 5 uM measured after 24 hrs by Western blotting method. The format is functional, cell-based.
The subject of series [11] is ACHN. Description: Induction of HSP70 expression in human ACHN cells at 2.5 to 5 uM measured after 24 hrs by Western blotting method. The format is functional, cell-based.
The test system of series [12] is ACHN. Kind of series: Reduction cFLIP level in human ACHN cells at 125 to 1000 nM after 16 hrs by Western blot analysis. The series is classed as functional, cell-based.
Series [13] has as its system ACHN. Description: Reduction cFLIP level in human ACHN cells at 125 to 1000 nM after 18 hrs by Western blot analysis.

With `CC1=C(C)C(=O)O[C@@H]([C@](C)(O)[C@]2(O)CC[C@@]3(O)[C@@H]4C[C@H]5O[C@]56[C@H](O)C=CC(=O)[C@]6(C)[C@H]4CC[C@]23C)C1`, the outcome (in the series on CAKI-1; in the series with UO-31; in the series with ACHN [2]; in [5]; in the series on SN12C; with ACHN [7]) was Active. In addition, the figures for the Activity result in the series on ACHN [1] and in the series on ACHN [4] were “Non-Toxic” and “Toxic”, respectively. The pIC50 with ACHN [3] was 7.17. In addition, the result with ACHN [6] was inactive.

In the case of `CC(=O)OC[C@]12CC[C@H]3[C@@H](C[C@H]4O[C@]45CC=CC(=O)[C@]35C)[C@]1(O)CC[C@@]2(O)[C@@](C)(O)[C@H]1CC(C)=C(C)C(=O)O1`, the outcome (in the series with CAKI-1; in the series on ACHN [8]; in the series with UO-31; in the series with ACHN [2]; in series [5]; with SN12C) was Active. Also, the result with ACHN [7] was Active. The Activity entry in the series on ACHN [1] was “Non-Toxic”; in the series on ACHN [4], “Toxic”. Moreover, the result in the series on ACHN [9], with ACHN [10], in the series with ACHN [11] and in the series with ACHN [6] was inactive. In addition, the pIC50 with ACHN [3] was 6.79.

Turning to `CC(=O)OCC1=C(C)C[C@H]([C@@H](C)[C@H]2CC[C@H]3[C@@H]4C[C@H]5O[C@]56[C@H](OC(C)=O)C=CC(=O)[C@]6(C)[C@H]4CC[C@]23C)OC1=O`, the outcome in the series on ACHN [12] was inactive. Also, the result with ACHN [9], in the series with ACHN [10] and in the series on ACHN [11] was Active.

With `CC1=C(CO)C(=O)O[C@@H]([C@@H](C)[C@H]2CC[C@H]3[C@@H]4C[C@H]5O[C@]56[C@@H](O)C=CC(=O)[C@]6(C)[C@H]4CC[C@]23C)C1` [WITHAFERIN A], the result in the series with ACHN [13], in the series on CAKI-1, in the series on UO-31, in the series with SN12C, in the series with ACHN [6] and with ACHN [7] was inactive. In addition, in the series on ACHN [1], the Activity result was “Toxic”. Besides, the result (in the series on ACHN [9]; in the series with ACHN [10]; with ACHN [11]; in series [5]) was Active. The pIC50 in the series with ACHN [3] was below 5.70.

Consider `CC1=C(C)C(=O)O[C@@H]([C@](C)(O)[C@]2(O)CC[C@@]3(O)[C@@H]4C[C@H]5O[C@]56CC=CC(=O)[C@]6(C)[C@H]4CC[C@]23C)C1` [WITHANOLIDE E], for which the result (in the series with CAKI-1; in the series with UO-31; with ACHN [2]; in series [5]; in the series on SN12C; in the series with ACHN [7]) was Active. Moreover, the results for the Activity result in the series with ACHN [1] and in the series on ACHN [4] were “Non-Toxic” and “Toxic”, respectively. The outcome in the series with ACHN [9], in the series on ACHN [10], in the series on ACHN [11] and in the series on ACHN [6] was inactive. Also, in the series on ACHN [3], the pIC50 is 6.31.
